Measured values reported in PMC10413833 (ACS Omega, 2023).
In brackets after ≈: the same amount, converted by molar mass.

What was measured:
MRSA1 [1] = experiment: In vitro antibacterial activity; assay type: cell-based; details: Staphylococcus aureus
MRSA2 = experiment: In vitro antibacterial activity; assay type: cell-based, Staphylococcus aureus
MRSA3 = experiment: In vitro antibacterial activity; assay type: cell-based; details: Staphylococcus aureus
MRSA4 = experiment: In vitro antibacterial activity; assay type: cell-based; details: Staphylococcus aureus
MRSA5 = experiment: In vitro antibacterial activity; assay type: cell-based; details: Staphylococcus aureus
MRSA1 [2] = experiment: In vivo antibacterial activity, survival of MRSA1 infected mice; set-up: species or system BALB/c mice; details: for survival (%): final survival rate after 7 days
Outline: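 Female BALB/c mice (6–8 weeks, 18-22 g) were housed under SPF conditions. They were infected via the tail vein with 0.1 mL of a Columbia broth culture of clinical MRSA1 diluted to OD600 1.5. One hour later, test compound or vancomycin was given IV at 2.5, 10 or 40 mg/kg; an untreated model group was included. Deaths were recorded daily for 7 days to build survival curves. Tissues were examined by H&E histology.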

[3] = comparison value for vancomycin ref 18, 19; cited from earlier work

CN[C@H](CC(C)C)C(=O)N[C@H]1C(=O)N[C@@H](CC(N)=O)C(=O)N[C@H]2C(=O)N[C@H]3C(=O)N[C@H](C(=O)N[C@H](C(=O)O)c4cc(O)cc(O)c4-c4cc3ccc4O)[C@H](O)c3ccc(c(Cl)c3)Oc3cc2cc(c3O[C@@H]2O[C@H](CO)[C@@H](O)[C@H](O)[C@H]2O[C@H]2C[C@](C)(N)[C@H](O)[C@H](C)O2)Oc2ccc(cc2Cl)[C@H]1O [vancomycin]
MIC (MRSA1 [1]): 256 mg/L (≈ 177 µM) | MIC (MRSA2; Staphylococcus aureus): > 512 mg/L | MIC (MRSA2; clinical isolate MRSA2): >512 mg/L | MIC (MRSA3): 512 mg/L (≈ 353 µM) | MIC (MRSA4): 256 mg/L (≈ 177 µM) | MIC (MRSA5): 256 mg/L (≈ 177 µM) | survival (%) (MRSA1 [2]; 2.5 mg/kg (low-dose)): 0% | number of mice surviving (MRSA1 [2]; 2.5 mg/kg via tail vein, day1, 6 mice): 3 | number of mice surviving (MRSA1 [2]; 2.5 mg/kg via tail vein, day2, 6 mice): 2 | number of mice surviving (MRSA1 [2]; 2.5 mg/kg via tail vein, day3, 6 mice): 2 | number of mice surviving (MRSA1 [2]; 2.5 mg/kg via tail vein, day4, 6 mice): 2 | number of mice surviving (MRSA1 [2]; 2.5 mg/kg via tail vein, day5, 6 mice): 1 | number of mice surviving (MRSA1 [2]; 2.5 mg/kg via tail vein, day6, 6 mice): 1 | number of mice surviving (MRSA1 [2]; 2.5 mg/kg via tail vein, day7, 6 mice): 0 | survival (%) (MRSA1 [2]; 10 mg/kg (medium-dose)): 16.7% | number of mice surviving (MRSA1 [2]; 10 mg/kg via tail vein, day1, 6 mice): 6 | number of mice surviving (MRSA1 [2]; 10 mg/kg via tail vein, day2, 6 mice): 5 | number of mice surviving (MRSA1 [2]; 10 mg/kg via tail vein, day3, 6 mice): 2 | number of mice surviving (MRSA1 [2]; 10 mg/kg via tail vein, day4, 6 mice): 2 | number of mice surviving (MRSA1 [2]; 10 mg/kg via tail vein, day5, 6 mice): 2 | number of mice surviving (MRSA1 [2]; 10 mg/kg via tail vein, day6, 6 mice): 1 | number of mice surviving (MRSA1 [2]; 10 mg/kg via tail vein, day7, 6 mice): 1 | survival (%) (MRSA1 [2]; 40 mg/kg (high-dose)): 33.3% | number of mice surviving (MRSA1 [2]; 40 mg/kg via tail vein, day1, 6 mice): 5 | number of mice surviving (MRSA1 [2]; 40 mg/kg via tail vein, day2, 6 mice): 5 | number of mice surviving (MRSA1 [2]; 40 mg/kg via tail vein, day3, 6 mice): 5 | number of mice surviving (MRSA1 [2]; 40 mg/kg via tail vein, day4, 6 mice): 4 | number of mice surviving (MRSA1 [2]; 40 mg/kg via tail vein, day5, 6 mice): 2 | number of mice surviving (MRSA1 [2]; 40 mg/kg via tail vein, day6, 6 mice): 2 | number of mice surviving (MRSA1 [2]; 40 mg/kg via tail vein, day7, 6 mice): 2 | ED50 (MRSA1 [2]; Mus musculus): 59.7 mg/kg | kidney infection, H&E staining (MRSA1 [2]; high-dose (40 mg/kg)): severe kidney infection | kidney infection, H&E staining (MRSA1 [2]; low-dose (2.5 mg/kg)): severe kidney infection | kidney infection, H&E staining (MRSA1 [2]; medium-dose (10 mg/kg)): severe kidney infection | half-life (T1/2) [3]: 4.3 ± 1.9 h
